For orientation: CC50 means the concentration at which the toxic effect on the cells reaches its halfway point. Read a high CC50 as lower toxicity to the cells. For orientation: IC50 means the midpoint of a concentration-inhibition curve. Low readings indicate inhibition by little substance, high ones a need for much substance.

Data on 38 molecules can be found in ChEMBL document CHEMBL1144474, “Synthesis and anti-HIV-1 activity evaluation of 5-alkyl-2-alkylthio-6-(arylcarbonyl or alpha-cyanoarylmethyl)-3,4-dihydropyrimidin-4(3H)-ones as novel non-nucleoside HIV-1 reverse transcriptase inhibitors” (J Med Chem, 2007).

Data set [1] in a line: Cytotoxicity against MT4 cells after 4 days by MTT method. In kind it is cell-based. The settings on record: human. In outline:
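Uninfected MT-4 cells were run in parallel with the infected cultures across a range of compound concentrations (DMSO stocks, 50 mM or higher). After 4 days at 37 °C, viability was read by MTT. CC₅₀ is the concentration that cuts normal cell viability by 50%.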
For orientation: Formazan colour is commonly taken as a measure of viable cells.

Data set [2] in a line: Selectivity index, CC50 for MT4 cells/IC50 for HIV1 3B. In kind it is functional. An outline of the steps: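 Ratio of CC₅₀ in uninfected MT-4 cells to IC₅₀ against HIV-1 IIIB cytopathogenicity in MT-4 cells. Both values come from the 4-day, 37 °C MTT read-out, run in parallel.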
For data set [3], the system named is Human immunodeficiency virus 1. Put plainly: Antiviral activity against wild type HIV1 3B in MT4 cells after 4 days by MTT method. Format: functional, organism-based. The settings on record: Human immunodeficiency virus 1, 3B, MT4, 96 h. In outline: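 MT-4 cells at 1 × 10⁵ cells/mL infected with HIV-1 IIIB (titrated as CCID₅₀) at MOI 0.02, then plated right away into serial compound dilutions (DMSO stocks, 50 mM or higher). After 4 days at 37 °C, viable cells were counted by MTT. IC₅₀ is the concentration giving 50% protection from viral cytopathogenicity.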

The test system of data set [4] is Human immunodeficiency virus 1. Put plainly: Antiviral activity against HIV1 3B in human PBMC assessed by measuring p24 antigen production after 7 days by ELISA. To be noted: Human immunodeficiency virus 1, 3B, 168 h. Format: functional, organism-based. In outline:
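Donor PBMCs were isolated by density centrifugation, stimulated with PHA for 3 days and washed in PBS. Cells (2 × 10⁵/200 µL) were plated in serial compound dilutions and infected with HIV at 1000 CCID₅₀ per mL. On day 4, medium was partly replaced with fresh medium containing compound. p24 antigen in the supernatant was measured by ELISA on day 7.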
A general note: ELISA stands for enzyme-linked immunosorbent assay.

Data set [5] can be described thus: Cytotoxicity against mock-infecected human PBMC. Format: cell-based. To be noted: mock-infected PBMC.
Data set [6] can be described thus: Selectivity index, CC50 for PBMC/IC50 for HIV1 3B. Format: functional.

For the molecule `C=CCSc1nc(C(C#N)c2cccc3ccccc23)c(CC)c(=O)[nH]1` (stereo unspecified), in data set [1], the CC50 at 96 h is greater than 346 µM. Also, the “Ratio CC50/IC50” value in data set [2] is recorded as greater than 585. In data set [3], this molecule returned an IC50 of 0.58 µM.
In data set [1], `CCSc1nc(C(=O)c2cccc3ccccc23)cc(=O)[nH]1` displayed a CC50 at 96 h of 242 µM. Besides, the “Ratio CC50/IC50” value in data set [2] is on record as 6. Moreover, in data set [3], inhibition was half-maximal at 37.6 µM (IC50).
For `CCc1c(C(=O)c2cccc3ccccc23)nc(SC(C)C)[nH]c1=O`, the midpoint of cytotoxicity in data set [1], the CC50 at 96 h, lay at 179 µM. Moreover, the “Ratio CC50/IC50” value in data set [2] turned out to be 26. The molecule further displayed an IC50 in data set [3] of 6.79 µM.
As to `CCc1c(C(=O)c2cccc3ccccc23)nc(SCc2ccccc2)[nH]c1=O`, in data set [1], the CC50 at 96 h is greater than 312 µM. The IC50 in data set [3] is greater than 312 µM.
In the case of `CCc1c(C(C#N)c2cccc3ccccc23)nc(SC2CCCC2)[nH]c1=O` (stereo unspecified), the CC50 at 96 h in data set [1] was 51.9 µM. Moreover, in data set [2], the “Ratio CC50/IC50” value was 293. This molecule yielded an IC50 in data set [3] of 0.18 µM.
`CCc1c(C(C#N)c2cccc3ccccc23)nc(SC(C)C)[nH]c1=O` (stereo unspecified): the IC50 in data set [4] was 1.66 µM; in data set [3], 0.24 µM. This molecule showed a CC50 in data set [5] greater than 68.9 µM. In addition, the CC50 at 96 h in data set [1] is greater than 344 µM. Also, the entries for the “Ratio CC50/IC50” value in data set [6] and in data set [2] were greater than 41 and greater than 1400, respectively.
Consider `Cc1c(C(C#N)c2ccccc2)nc(SC(C)C)[nH]c1=O` (stereo unspecified), for which the midpoint of cytotoxicity in data set [1], the CC50 at 96 h, lay at 10.8 µM. Also, the “Ratio CC50/IC50” value in data set [2] is listed as 4600. The same molecule gave an IC50 in data set [3] of 0.002 µM.
With `CC(C)Sc1nc(C(C#N)c2cccc3ccccc23)cc(=O)[nH]1` (stereo unspecified), in data set [1], the CC50 at 96 h worked out at 53.2 µM. Moreover, in data set [2], the “Ratio CC50/IC50” value is recorded as 82. Further, half-maximal inhibition in data set [3] (IC50) was put at 0.66 µM.
In the same order, the values of `C#CCSc1nc(C(C#N)c2cccc3ccccc23)c(CC)c(=O)[nH]1` (stereo unspecified) are 48 µM, 10 and 4.85 µM.
For the molecule `COc1ccc(CSc2nc(C(C#N)c3cccc4ccccc34)c(C(C)C)c(=O)[nH]2)cc1` (stereo unspecified), in data set [1], the CC50 at 96 h came out at 2.09 µM. Besides, the “Ratio CC50/IC50” value in data set [2] is given as less than 1. Also, the IC50 in data set [3] was greater than 2.09 µM.
The matching figures for `Cc1c(C(C#N)c2cccc3ccccc23)nc(SC2CCCC2)[nH]c1=O` (stereo unspecified): 49.4 µM, 61 and 0.8 µM.
In the same order, the values of `CC(C)c1c(C(=O)c2cccc3ccccc23)nc(SC2CCCC2)[nH]c1=O` are 24.7 µM, 2 and 10.9 µM.
In the same order, the values of `CCc1c(C(C#N)c2cccc3ccccc23)nc(SCC(=O)c2ccc(Cl)cc2)[nH]c1=O` (stereo unspecified) are 117 µM, “<=3” and no less than 35.7 µM.
`C#CCSc1nc(C(=O)c2cccc3ccccc23)c(C)c(=O)[nH]1` registered a CC50 at 96 h in data set [1] of 124 µM. Moreover, the “Ratio CC50/IC50” value in data set [2] is on record as less than 1. Besides, the IC50 in data set [3] is greater than 124 µM.
In the case of `CCc1c(C(C#N)c2ccccc2)nc(SC(C)C)[nH]c1=O` (stereo unspecified), half-maximal cytotoxicity in data set [1] (CC50 at 96 h) was put at 58 µM. In addition, the “Ratio CC50/IC50” value in data set [2] worked out at 91. Also, the IC50 in data set [3] was 0.64 µM.
Consider `Cc1c(C(C#N)c2cccc3ccccc23)nc(SCC(=O)c2ccccc2)[nH]c1=O` (stereo unspecified), for which the IC50 worked out at 0.99 µM in data set [4] and 0.09 µM in data set [3]. In data set [5], the CC50 came to 69.9 µM. Moreover, in data set [1], the midpoint of cytotoxicity, the CC50 at 96 h, lay at 164 µM. In addition, the “Ratio CC50/IC50” value in data set [6] came out at 70; in data set [2], 1500.
Take `N#CC(c1cc(=O)[nH]c(SC2CCCC2)n1)c1cccc2ccccc12` (stereo unspecified): in data set [1], half-maximal cytotoxicity (CC50 at 96 h) was put at 22.8 µM. For the same molecule, the “Ratio CC50/IC50” value in data set [2] was less than 1. The molecule also had an IC50 in data set [3] greater than 22.8 µM.
In the same order, the values of `COc1ccc(CSc2nc(C(C#N)c3c(Cl)cccc3Cl)c(C(C)C)c(=O)[nH]2)cc1` (stereo unspecified) are 23.5 µM, less than 1 and greater than 23.5 µM.
As for `Cc1c(C(C#N)c2ccccc2)nc(SCC(=O)c2ccccc2)[nH]c1=O` (stereo unspecified), the CC50 at 96 h in data set [1] was 53.8 µM. Further, the “Ratio CC50/IC50” value in data set [2] is on record as 7. In data set [3], this molecule came in with an IC50 of 7.28 µM.
In the same order, the values of `CCc1c(C(C#N)c2c(Cl)cccc2Cl)nc(SCc2ccc([N+](=O)[O-])cc2)[nH]c1=O` (stereo unspecified) are 23.5 µM, 11 and 2.22 µM.
The matching figures for `Cc1ccnc2c1NC(=O)c1cccnc1N2C1CC1` [NEVIRAPINE]: greater than 200 µM, greater than 800 and 0.25 µM.
The matching figures for `CCSc1nc(C(C#N)c2cccc3ccccc23)c(CC)c(=O)[nH]1` (stereo unspecified): 122 µM, 103 and 1.17 µM.
In turn, `CCc1c(C(=O)c2ccc3ccccc3c2)nc(SCc2ccccc2)[nH]c1=O` registered a CC50 at 96 h in data set [1] of 157 µM. Further, the “Ratio CC50/IC50” value in data set [2] is reported as “<=3”. This molecule registered an IC50 in data set [3] of no less than 60.8 µM.
In the same order, the values of `COc1ccc(CSc2nc(C(C#N)c3ccccc3)c(C(C)C)c(=O)[nH]2)cc1` (stereo unspecified) are 26.8 µM, 8 and 3.53 µM.
In data set [1], `C#CCSc1nc(C(C#N)c2cccc3ccccc23)c(C)c(=O)[nH]1` (stereo unspecified) showed a CC50 at 96 h of 46.1 µM. In addition, in data set [2], the “Ratio CC50/IC50” value worked out at 17. The molecule further showed an IC50 in data set [3] of 2.7 µM.
In data set [1], `CCSc1nc(C(=O)c2cccc3ccccc23)c(CC)c(=O)[nH]1` had a CC50 at 96 h of 197 µM. Also, the “Ratio CC50/IC50” value in data set [2] came out at 7. In data set [3], the IC50 was 27.8 µM.
In the same order, the values of `Cc1c(C(=O)c2ccccc2)nc(SC(C)C)[nH]c1=O` are 263 µM, 128 and 2.05 µM.
The matching figures for `CC(C)c1c(C(C#N)c2cccc3ccccc23)nc(SC2CCCC2)[nH]c1=O` (stereo unspecified): 7.32 µM, 5 and 1.34 µM.
The molecule `O=C(c1cc(=O)[nH]c(SC2CCCC2)n1)c1cccc2ccccc12` showed a CC50 at 96 h in data set [1] of 21 µM. The “Ratio CC50/IC50” value in data set [2] is less than 1. The IC50 in data set [3] was greater than 21 µM.
In the same order, the values of `C=CCSc1nc(C(=O)c2cccc3ccccc23)c(CC)c(=O)[nH]1` are 210 µM, 12 and 16.9 µM.
Take `Cc1c(Sc2ccccc2)n(COCCO)c(=O)[nH]c1=O` [HEPT]: in data set [2], the “Ratio CC50/IC50” value is recorded as 80.
For the molecule `O=C(CSc1nc(C(=O)c2cccc3ccccc23)cc(=O)[nH]1)c1ccccc1`, in data set [1], the CC50 at 96 h was greater than 304 µM. Besides, the IC50 in data set [3] was greater than 304 µM.
`CCSc1nc(C(=O)c2ccccc2)cc(=O)[nH]1` came in with a CC50 at 96 h in data set [1] of 247 µM. Further, the “Ratio CC50/IC50” value in data set [2] was less than 1. The same molecule gave an IC50 in data set [3] greater than 247 µM.
The matching figures for `Cc1c(C(C#N)c2ccccc2)nc(SC2CCCC2)[nH]c1=O` (stereo unspecified): 59 µM, 9 and 6.34 µM.
The matching figures for `CCc1c(C(C#N)c2ccccc2)nc(SCc2ccc([N+](=O)[O-])cc2)[nH]c1=O` (stereo unspecified): 34.2 µM, 26 and 1.33 µM.
The matching figures for `Cc1c(C(C#N)c2cccc3ccccc23)nc(SCC(=O)c2ccc(Cl)cc2)[nH]c1=O` (stereo unspecified): 148 µM, 32 and 4.71 µM.
Consider `CCc1c(C(C#N)c2cccc3ccccc23)nc(SCc2ccc([N+](=O)[O-])cc2)[nH]c1=O` (stereo unspecified), for which the CC50 at 96 h in data set [1] amounted to 24.5 µM. Besides, the “Ratio CC50/IC50” value in data set [2] came to 20. This molecule also displayed an IC50 in data set [3] of 1.25 µM.
The matching figures for `CCc1c(C(=O)c2ccccc2)nc(SC2CCCC2)[nH]c1=O`: 60.4 µM, 13 and 4.69 µM.
